Results gathered from unrelated publications.
Protocols differ between the studies behind these lines.
Target: Serine/threonine-protein kinase PLK3 (PLK3, Homo sapiens, UniProt Q9H4B4)

| SMILES | effect on | mode | method | tested at | endpoint | result |
| --- | --- | --- | --- | --- | --- | --- |
| CC(C)(C)c1cc(C=C(C#N)C#N)cc(Br)c1O | enzyme activity | inhibitor | – | 0.5 µM | remaining activity | 94.6% |
| N#CC1(c2ccccn2)CCN(Cc2cc(C(=O)O)c(=O)n3ccccc23)CC1 | cell-free assay | – | competition with immobilised ligand | 1 µM | remaining binding | 85% |
| Cn1cc(-c2cc(F)cc(N3CCn4c(cc5c4CCCC5)C3=O)c2CO)cc(Nc2ccc(N3CCN(C4COC4)CC3)cn2)c1=O | enzyme activity | inhibitor | – | 0.1 µM | inhibition | 10% |
| COc1cc(Nc2ncc(F)c(Nc3ccc4c(n3)NC(=O)C(C)(C)O4)n2)cc(OC)c1OC | binding | – | – | 10 µM | inhibition | 100% |
| Cc1nn(C)cc1-c1nc2c(N3CCN(Cc4ccc(Cl)cc4)CC3)c(Cl)cnc2[nH]1 | binding | – | competition with immobilised ligand | 1 µM | remaining binding | 88% |
| Cn1cncc1[C@@](O)(COc1ccc(C#N)cc1-c1ccc(OC(F)(F)F)cc1)c1ccc(C#N)cc1 | cell-free assay | – | competition with immobilised ligand | 1 µM | remaining binding | 88% |
| O=c1[nH]c2ccccc2n1C1CCN(Cc2ccc(-c3[nH]c4cc5ncnc5cc4nc3-c3ccccc3)cc2)CC1 | cell-free assay | – | – | 0.5 µM | remaining signal | 99.1% |
| Cn1cc(-c2cccc(N3CCc4c(sc5c4CC(C)(C)C5)C3=O)c2CO)cc(Nc2ccncn2)c1=O | enzyme activity | inhibitor | – | 1 µM | inhibition | -15% |
| Nc1ncc(-c2nc(N3CCOCC3)nc(N3CCOCC3)n2)c(C(F)F)n1 | binding | – | competition with immobilised ligand | 10 µM | remaining binding | 83% |
| COc1ncccc1-c1cnn2ccc(N3CCN(C(=O)OC(C)C)CC3)nc12 | binding | – | competition with immobilised ligand | 1 µM | remaining binding | 100% |
